The values that follow come from ChEMBL document CHEMBL1124025, “(Acyloxy)alkyl carbamates as novel bioreversible prodrugs for amines: increased permeation through biological membranes” (J Med Chem, 1988).

Data set [1] in a line: Hydrolysis half-life at 37 degree C in phosphate buffer at pH 7.4. Type of data set: ADME. In outline:
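Done as for the plasma runs but in pH 7.4 Sorensen's buffer at 37 °C. 0.1–0.2 mg prodrug added from a small DMSO drop, sampled at time points, and analysed by direct-injection HPLC for prodrug loss and/or parent amine formation. External-standard quantitation.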

For another data set, the species on record is Rattus norvegicus. Briefly: Percent diffusion through fuzzy rat skin after 48 h of incubation. Format: ADME. The following applies: in vitro. In outline:
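Whole ventral and dorsal skin from 8-week fuzzy rats (about 250 g) mounted in diffusion cells. Receptor was pH 7.0 phosphate-buffered 0.15 M NaCl with 22 ppm gentamicin. Ethanolic test solution spread on the skin surface. Cells occluded at 32 °C, stirred at 150 rpm, and 0.2 mL sampled with buffer replacement over 48 h. HPLC/UV quantitation; run in triplicate.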

Data set [2] is described as follows: Hydrolysis half-life at 37 degree C in rat plasma. Format: ADME. An outline of the steps: (§1)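 0.1–0.2 mg prodrug in a small drop of DMSO, mixed with 1 mL plasma held at 37 °C in a thermostated water bath. Samples drawn at intervals and injected directly onto HPLC to follow loss of prodrug and/or appearance of the parent amine; concentrations by external standard from peak areas. Half-life derived from the time course.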

The nature of data set [3]: Hydrolysis half-life at 37 degree C in dog plasma. Format: ADME, Canis lupus familiaris. In outline: as §1

For orientation: half-life means the time in which the quantity being followed falls by half. Low values mean fast loss, high ones slow loss. With `CC(=O)OCOC(=O)N(CC(O)COc1nsnc1N1CCOCC1)C(C)(C)C` (stereo not drawn), the half-life in data set [1] turned out to be 23.5 h; in data set [2] it was 3 min; in data set [3], 9.7 min. In the data set listed under Rattus norvegicus, the Diffusion was determined as 0.53%.

On to `CC(=O)OC(C)OC(=O)N(CC(O)COc1cccc2ccccc12)C(C)C` (stereo not drawn), for which the half-life turned out to be 44.5 h in data set [1] and 3 min in data set [2]. In the data set listed under Rattus norvegicus, this compound registered a Diffusion of 0.45%. As to `CC(=O)OC(C)OC(=O)N(CC(O)COc1ccc(CC(N)=O)cc1)C(C)C` (stereo not drawn), the Diffusion in the data set listed under Rattus norvegicus was 0.49%. Same read-out and setting: the value for `CC(=O)OC(C)OC(=O)N(CC(O)COc1cccc2[nH]ccc12)C(C)C` (stereo not drawn) was 0.35%; that for `CC(C)NCC(O)COc1ccc(CC(N)=O)cc1` (stereo not drawn) [ATENOLOL] was 0.13%; that for `CC(C)NCC(O)COc1cccc2[nH]ccc12` (stereo not drawn) [PINDOLOL] was 0.03%. Still for that read-out and setting: the value for `CC(C)NCC(O)COc1cccc2ccccc12` (stereo not drawn) [PROPRANOLOL] was 2.4%.

In the data set listed under Rattus norvegicus, `CC(C)(C)NC[C@H](O)COc1nsnc1N1CCOCC1` [TIMOLOL] gave a Diffusion of 18.14%.
